From ChEMBL document CHEMBL2029242 (J Med Chem, 2012)
The source made the active and inactive calls. The rule behind the calls is not given here.

Tests used:
[1] = AUC (0 to 24 hrs) in beagle dog at 10 mg/kg, po; type: ADME, organism-based, Canis lupus familiaris; design: time < 24 hr, dose 10 mg/kg, route oral; conditions: plasma
Procedure, shortened: (§1)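 Single-dose PK. Rats: male Sprague−Dawley, jugular-catheterized, 1 mg/kg iv in 3:1 PEG400/water (n = 2) and 10 mg/kg po in Pharmatek #6 (n = 3). Female athymic nude mice: 100 mg/kg po in Pharmatek #6 (n = 3). Beagle dogs and male cynomolgus monkeys (n = 3): crossover, 1 mg/kg iv and 10 mg/kg po in 22% HPβCD, overnight fast. Plasma LC-MS/MS to 24 h; noncompartmental parameters, mean ± SD.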

Aurora kinase B = Aurora kinase B (Homo sapiens, UniProt Q96GD4); assay: Inhibition of Aurora B in human HEK293 cells after 1 hr by competition binding assay; type: cell-based
Procedure, shortened: (§2)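 KINOMEscan competition binding. Binding reactions ran at rt for 1 h. Unbound kinase was captured on an immobilized affinity ligand and quantified by qPCR. Each kinase was tested individually.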

LNCaP = assay: Cytotoxicity against human LNCAP cells expressing wild type BRAF after 72 hrs by cell titer blue assay; type: functional, cell-based
Procedure, shortened: (§3)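 Cells were grown in ATCC-recommended media and kept overnight in 0.5% serum. They were then exposed to compound for 72 h, and Cell Titer Blue was added for 3 h. EC50 came from fluorometric concentration−response curves, run in duplicate and repeated at least once.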

[2] = molecular target: Dual specificity mitogen-activated protein kinase kinase 1 (Homo sapiens, UniProt Q02750); assay: Inhibition of MEK1 in human HEK293 cells after 1 hr by competition binding assay; type: cell-based; procedure, shortened: as §2
[3] = molecular target: Macrophage colony-stimulating factor 1 receptor (Homo sapiens, UniProt P07333); assay: Inhibition of CSF1R in human HEK293 cells after 1 hr by competition binding assay; type: cell-based
Chain of Macrophage colony-stimulating factor 1 receptor (P07333 whole entry): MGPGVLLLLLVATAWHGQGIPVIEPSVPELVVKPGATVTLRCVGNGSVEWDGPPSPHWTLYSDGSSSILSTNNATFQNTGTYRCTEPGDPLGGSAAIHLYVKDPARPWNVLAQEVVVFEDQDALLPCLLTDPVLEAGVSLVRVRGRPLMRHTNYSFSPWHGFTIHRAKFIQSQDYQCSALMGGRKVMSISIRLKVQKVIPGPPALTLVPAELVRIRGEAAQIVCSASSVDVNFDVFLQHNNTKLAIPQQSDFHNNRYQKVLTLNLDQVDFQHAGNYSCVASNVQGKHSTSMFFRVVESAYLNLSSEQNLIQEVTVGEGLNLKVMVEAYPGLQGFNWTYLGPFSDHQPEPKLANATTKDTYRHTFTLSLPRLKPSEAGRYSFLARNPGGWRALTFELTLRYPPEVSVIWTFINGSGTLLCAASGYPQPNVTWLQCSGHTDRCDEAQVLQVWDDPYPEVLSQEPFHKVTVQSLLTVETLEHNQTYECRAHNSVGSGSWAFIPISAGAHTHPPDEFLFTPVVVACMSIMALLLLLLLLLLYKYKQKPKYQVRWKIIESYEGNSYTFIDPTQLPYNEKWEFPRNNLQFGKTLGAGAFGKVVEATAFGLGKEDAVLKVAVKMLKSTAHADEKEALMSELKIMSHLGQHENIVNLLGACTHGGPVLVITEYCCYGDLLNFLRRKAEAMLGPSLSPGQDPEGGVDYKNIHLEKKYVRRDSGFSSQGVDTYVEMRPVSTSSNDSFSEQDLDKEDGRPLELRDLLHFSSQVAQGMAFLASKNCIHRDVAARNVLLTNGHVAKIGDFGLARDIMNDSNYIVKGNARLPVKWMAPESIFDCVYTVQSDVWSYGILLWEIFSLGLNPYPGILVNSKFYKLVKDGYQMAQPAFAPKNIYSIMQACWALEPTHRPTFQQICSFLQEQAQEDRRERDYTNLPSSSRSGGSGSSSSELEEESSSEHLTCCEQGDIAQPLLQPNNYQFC
Procedure, shortened: (§4)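 Unbound kinase was captured on immobilized affinity ligand and quantified by qPCR. Kd came from eleven serial 3-fold dilutions, as the mean of duplicates.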

COLO 205 = assay: Antitumor activity against human COLO205 cells xenografted in athymic nude mouse at 100 mg/kg, po bid for 14 days; type: functional, organism-based; design: dose 100 mg/kg
Procedure, shortened: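 Athymic nude mice carried subcutaneous flank Colo-205 xenografts (1 × 10^6 cells), randomized at 150−200 mm3 (n = 10/group). Oral dosing BID for 14 days in 22% HPβCD against vehicle controls. Caliper volumes W2(L/2) taken three times weekly. Partial regression: volume fell in ≥3 successive measurements to below the starting volume while the tumor stayed palpable.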

[4] = Tmax in Sprague-Dawley rat at 10 mg/kg, po; type: ADME, organism-based; design: dose 10 mg/kg, route oral; conditions: in vivo
Procedure, shortened: (§5)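 Male Sprague-Dawley rats (250–350 g, jugular-catheterized) received a single dose either iv at 1 mg/kg in 3:1 PEG400/water (n = 2) or po at 10 mg/kg in Pharmatek #6 (n = 3). Plasma was sampled at 5 min (iv only), 15 and 30 min, and 1, 2, 4, 6 and 24 h. Samples were analyzed by LC-MS/MS after acetonitrile precipitation. Parameters came from noncompartmental linear-trapezoidal analysis of individual animals.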

[5] = AUC (infinity) in Cynomolgus monkey at 10 mg/kg, po; type: ADME, organism-based, Macaca fascicularis; design: dose 10 mg/kg, route oral, time infinity; conditions: plasma; procedure, shortened: as §1
[6] = Oral bioavailability in beagle dog at 10 mg/kg; type: ADME, organism-based, Canis lupus familiaris; conditions: in vivo
Procedure, shortened: (§6)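 Male non-naive cynomolgus monkeys (2.6–3.4 kg) and beagle dogs (10.3–11.9 kg), n = 3 each, were dosed in a crossover design with a ≥7-day washout. Doses were 10 mg/kg by nasogastric gavage and 1 mg/kg as a saphenous iv bolus, both free base in 22% HPβCD. Animals were fasted overnight until about 4 h post dose. Femoral plasma was sampled from predose to 24 h and analyzed by LC-MS/MS. Parameters came from noncompartmental analysis; mean ± SD reported.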

SK-MEL-28 = assay: Cytotoxicity against human SK-MEL-28 cells expressing BRAF V600E mutant after 72 hrs by cell titer blue assay; type: functional, cell-based; conditions: SK-MEL-28, 72 h; procedure, shortened: as §3
[7] = molecular target: Phosphatidylinositol 4,5-bisphosphate 3-kinase catalytic subunit beta isoform (Homo sapiens, UniProt P42338); assay: Inhibition of PIK3-CB in human HEK293 cells after 1 hr by competition binding assay; type: cell-based; procedure, shortened: as §4
[8] = molecular target: Mitogen-activated protein kinase 1 (Homo sapiens, UniProt P28482); assay: Inhibition of ERK2 in human HEK293 cells after 1 hr by competition binding assay; type: cell-based; procedure, shortened: as §2
[9] = Terminal half life in Sprague-Dawley rat at 1 mg/kg, iv and 10 mg/kg, po; type: ADME, organism-based; conditions: in vivo, read-out: beta t1/2 (converted); procedure, shortened: as §5
[10] = Oral bioavailability in Cynomolgus monkey at 10 mg/kg; type: ADME, organism-based, Macaca fascicularis; conditions: in vivo; procedure, shortened: as §6
[11] = molecular target: Tyrosine-protein kinase ABL1 (Homo sapiens, UniProt P00519); assay: Inhibition of Abl1 in human HEK293 cells after 1 hr by competition binding assay; type: cell-based; procedure, shortened: as §2
Chain of Tyrosine-protein kinase ABL1 (P00519 whole entry): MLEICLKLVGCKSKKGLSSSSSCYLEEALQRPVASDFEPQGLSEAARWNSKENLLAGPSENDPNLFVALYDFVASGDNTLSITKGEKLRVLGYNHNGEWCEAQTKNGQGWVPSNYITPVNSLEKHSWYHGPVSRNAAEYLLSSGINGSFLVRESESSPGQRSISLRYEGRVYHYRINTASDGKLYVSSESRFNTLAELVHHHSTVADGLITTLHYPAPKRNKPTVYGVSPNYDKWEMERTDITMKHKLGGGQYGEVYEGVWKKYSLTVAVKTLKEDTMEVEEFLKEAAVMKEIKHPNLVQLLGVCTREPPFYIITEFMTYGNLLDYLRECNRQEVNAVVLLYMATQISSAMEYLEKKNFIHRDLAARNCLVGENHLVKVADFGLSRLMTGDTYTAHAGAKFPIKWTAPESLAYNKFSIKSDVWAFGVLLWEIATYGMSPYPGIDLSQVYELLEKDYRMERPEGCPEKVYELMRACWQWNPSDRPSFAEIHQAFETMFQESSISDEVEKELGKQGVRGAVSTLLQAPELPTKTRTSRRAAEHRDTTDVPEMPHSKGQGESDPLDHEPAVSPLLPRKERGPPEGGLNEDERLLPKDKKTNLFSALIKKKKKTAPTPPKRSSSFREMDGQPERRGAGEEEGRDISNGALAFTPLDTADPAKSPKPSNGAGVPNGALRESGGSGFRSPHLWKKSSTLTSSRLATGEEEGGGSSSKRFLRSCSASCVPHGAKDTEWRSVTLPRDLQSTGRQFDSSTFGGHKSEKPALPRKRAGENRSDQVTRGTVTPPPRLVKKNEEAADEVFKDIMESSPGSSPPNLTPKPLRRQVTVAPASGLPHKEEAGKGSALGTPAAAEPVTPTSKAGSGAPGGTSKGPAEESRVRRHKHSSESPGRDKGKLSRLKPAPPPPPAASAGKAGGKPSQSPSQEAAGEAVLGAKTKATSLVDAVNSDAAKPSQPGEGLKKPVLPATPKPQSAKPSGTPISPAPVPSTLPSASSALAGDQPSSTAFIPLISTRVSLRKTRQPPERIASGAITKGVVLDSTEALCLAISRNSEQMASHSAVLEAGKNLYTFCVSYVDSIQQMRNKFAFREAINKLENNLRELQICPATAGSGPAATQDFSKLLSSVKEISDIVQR

[12] = Volume of distribution in Sprague-Dawley rat at 1 mg/kg, iv and 10 mg/kg, po; type: ADME, organism-based; conditions: in vivo; procedure, shortened: as §5
DU-145 = assay: Cytotoxicity against human DU145 cells expressing wild type BRAF after 72 hrs by cell titer blue assay; type: functional, cell-based; conditions: DU-145, 72 h; procedure, shortened: as §3
Mus musculus [13] = assay: Toxicity in athymic nude mouse xenografted with human COLO205 cells at 30 mg/kg, po bid for 14 days; type: organism-based, COLO 205; design: dose 30 mg/kg, route oral; conditions: in vivo, 336 h
Procedure, shortened: (§7)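 Athymic nude mice (20–25 g) were inoculated subcutaneously in the flank with 1×10^6 Colo-205 cells. At 150–200 mm3 they were randomized (n = 10/group) to oral vehicle (22% HPβCD) or 10, 30 or 100 mg/kg BID for 14 days. Calipers were used three times weekly. Body weight and behavior were monitored, with 7–10 days of follow-up after dosing. Partial regression meant volume falling in ≥3 successive measurements, ending below baseline but still palpable.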

[14] = Cmax in beagle dog at 10 mg/kg, po; type: ADME, organism-based, Canis lupus familiaris; design: dose 10 mg/kg, route oral; conditions: in vivo; procedure, shortened: as §1
Mus musculus [15] = assay: Toxicity in athymic nude mouse xenografted with human COLO205 cells at 100 mg/kg, po bid for 14 days; type: organism-based, COLO 205; design: dose 100 mg/kg, route oral; conditions: in vivo, 336 h; procedure, shortened: as §7
[16] = molecular target: Tyrosine-protein kinase JAK2 (Homo sapiens, UniProt O60674); assay: Inhibition of JAK2 in human HEK293 cells after 1 hr by competition binding assay; type: cell-based; procedure, shortened: as §4
Chain of Tyrosine-protein kinase JAK2 (O60674 whole entry): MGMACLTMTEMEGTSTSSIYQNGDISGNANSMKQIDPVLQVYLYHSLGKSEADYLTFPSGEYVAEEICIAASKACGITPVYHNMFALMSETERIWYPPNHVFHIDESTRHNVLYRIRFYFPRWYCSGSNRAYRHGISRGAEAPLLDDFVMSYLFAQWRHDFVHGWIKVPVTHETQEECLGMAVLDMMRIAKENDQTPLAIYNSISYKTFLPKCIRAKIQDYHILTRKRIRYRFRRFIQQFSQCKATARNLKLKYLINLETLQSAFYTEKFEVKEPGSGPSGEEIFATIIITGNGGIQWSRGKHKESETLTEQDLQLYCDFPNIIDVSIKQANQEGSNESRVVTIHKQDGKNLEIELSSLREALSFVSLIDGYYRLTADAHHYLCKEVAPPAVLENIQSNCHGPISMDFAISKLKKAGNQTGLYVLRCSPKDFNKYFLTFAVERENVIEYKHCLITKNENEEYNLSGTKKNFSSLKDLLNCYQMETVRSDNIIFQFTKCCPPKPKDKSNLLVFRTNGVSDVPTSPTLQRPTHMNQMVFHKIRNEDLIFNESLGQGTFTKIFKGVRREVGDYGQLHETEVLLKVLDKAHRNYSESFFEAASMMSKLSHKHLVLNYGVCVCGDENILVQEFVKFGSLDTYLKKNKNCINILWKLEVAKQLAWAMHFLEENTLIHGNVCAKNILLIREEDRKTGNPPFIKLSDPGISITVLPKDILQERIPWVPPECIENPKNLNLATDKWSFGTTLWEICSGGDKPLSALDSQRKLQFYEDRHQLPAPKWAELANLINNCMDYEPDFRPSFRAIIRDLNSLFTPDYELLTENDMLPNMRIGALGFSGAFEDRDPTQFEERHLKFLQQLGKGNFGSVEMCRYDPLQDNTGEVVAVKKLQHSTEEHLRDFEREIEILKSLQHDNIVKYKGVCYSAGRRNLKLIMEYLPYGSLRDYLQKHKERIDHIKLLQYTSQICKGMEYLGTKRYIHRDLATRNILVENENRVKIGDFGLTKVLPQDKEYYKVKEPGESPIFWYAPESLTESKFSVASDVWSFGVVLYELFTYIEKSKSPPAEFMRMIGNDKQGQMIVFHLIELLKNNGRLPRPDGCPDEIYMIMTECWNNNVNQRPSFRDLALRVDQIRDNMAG

[17] = molecular target: Serine/threonine-protein kinase PLK1 (Homo sapiens, UniProt P53350); assay: Inhibition of PLK1 in human HEK293 cells after 1 hr by competition binding assay; type: cell-based; procedure, shortened: as §2
Chain of Serine/threonine-protein kinase PLK1 (P53350 whole entry): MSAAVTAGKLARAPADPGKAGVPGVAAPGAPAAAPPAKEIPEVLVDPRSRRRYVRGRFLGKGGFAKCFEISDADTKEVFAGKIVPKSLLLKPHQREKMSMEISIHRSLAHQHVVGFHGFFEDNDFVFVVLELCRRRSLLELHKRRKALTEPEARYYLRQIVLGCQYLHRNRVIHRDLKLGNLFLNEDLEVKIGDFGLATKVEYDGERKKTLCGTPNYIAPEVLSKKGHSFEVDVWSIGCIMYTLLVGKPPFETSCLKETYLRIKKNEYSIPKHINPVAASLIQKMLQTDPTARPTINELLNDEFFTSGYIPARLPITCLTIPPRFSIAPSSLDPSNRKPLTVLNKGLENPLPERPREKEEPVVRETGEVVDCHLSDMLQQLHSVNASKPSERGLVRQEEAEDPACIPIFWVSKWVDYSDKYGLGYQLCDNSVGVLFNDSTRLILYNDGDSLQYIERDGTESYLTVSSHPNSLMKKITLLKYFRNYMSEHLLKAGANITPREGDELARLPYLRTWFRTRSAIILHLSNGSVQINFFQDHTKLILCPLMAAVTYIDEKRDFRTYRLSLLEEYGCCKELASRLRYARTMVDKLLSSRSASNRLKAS

[18] = molecular target: Tyrosine-protein kinase JAK3 (Homo sapiens, UniProt P52333); assay: Inhibition of JAK3 in human HEK293 cells after 1 hr by competition binding assay; type: cell-based; procedure, shortened: as §4
Chain of Tyrosine-protein kinase JAK3 (P52333 whole entry): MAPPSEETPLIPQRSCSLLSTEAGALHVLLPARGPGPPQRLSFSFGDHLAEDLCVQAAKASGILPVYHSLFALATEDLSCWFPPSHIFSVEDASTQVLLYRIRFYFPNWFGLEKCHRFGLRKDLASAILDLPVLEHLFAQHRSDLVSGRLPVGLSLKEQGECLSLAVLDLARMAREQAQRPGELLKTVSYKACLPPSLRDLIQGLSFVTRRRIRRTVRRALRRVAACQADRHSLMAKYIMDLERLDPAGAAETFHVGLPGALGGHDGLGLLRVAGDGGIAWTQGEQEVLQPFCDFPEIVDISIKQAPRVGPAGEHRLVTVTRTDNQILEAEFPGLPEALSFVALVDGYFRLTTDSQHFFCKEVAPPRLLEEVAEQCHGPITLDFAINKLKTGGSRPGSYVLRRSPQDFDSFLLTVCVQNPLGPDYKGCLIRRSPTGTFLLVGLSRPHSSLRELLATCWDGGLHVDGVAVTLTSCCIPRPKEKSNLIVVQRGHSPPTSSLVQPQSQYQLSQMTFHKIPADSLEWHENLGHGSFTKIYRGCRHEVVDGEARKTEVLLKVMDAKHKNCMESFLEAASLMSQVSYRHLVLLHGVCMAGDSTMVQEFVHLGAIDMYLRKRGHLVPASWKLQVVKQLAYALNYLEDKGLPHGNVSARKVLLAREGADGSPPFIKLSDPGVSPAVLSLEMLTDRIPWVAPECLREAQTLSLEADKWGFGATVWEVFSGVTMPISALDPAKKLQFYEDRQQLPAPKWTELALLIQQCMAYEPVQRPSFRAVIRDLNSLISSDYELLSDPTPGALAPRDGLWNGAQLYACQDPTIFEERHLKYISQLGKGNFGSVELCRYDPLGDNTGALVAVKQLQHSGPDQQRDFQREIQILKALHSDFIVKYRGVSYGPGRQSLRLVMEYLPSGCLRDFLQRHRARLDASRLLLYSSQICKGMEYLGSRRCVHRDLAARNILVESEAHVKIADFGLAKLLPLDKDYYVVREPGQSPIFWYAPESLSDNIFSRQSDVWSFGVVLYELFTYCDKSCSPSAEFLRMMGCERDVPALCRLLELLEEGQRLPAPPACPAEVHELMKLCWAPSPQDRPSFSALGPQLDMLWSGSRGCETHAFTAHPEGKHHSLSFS

[19] = AUC (infinity) in athymic nude mouse at 100 mg/kg, po; type: ADME, organism-based; design: time infinity, dose 100 mg/kg, route oral; conditions: plasma; procedure, shortened: as §1
[20] = Intrinsic clearance in Cynomolgus monkey liver microsomes; type: ADME, Macaca fascicularis, Microsome
Procedure, shortened: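 Pooled liver microsomes (0.5 mg/mL) in 0.1 M phosphate pH 7.4 with 6.5 mM MgCl2 and compound at 1 μM (0.2% DMSO). NADPH (1 mM) started the reaction at 37 °C, with minus-NADPH and testosterone controls. Aliquots taken at 0, 5, 15, 30 and 60 min were quenched in acetonitrile; duplicates.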

COc1cc2ncnc(Oc3cccc(NC(=O)Nc4cc(C(C)(C)C(F)(F)F)on4)c3)c2cc1OC [CEP-32496]
AUC(0-t) at 24 h [1]: 55.1 µM·h
Kd (Aurora kinase B): > 10 µM
EC50 (LNCaP): 6.63 µM
Kd [2]: 7.1 µM
Kd [3]: 0.009 µM
Activity (COLO 205): Active
Tmax [4]: 2 h
AUC(0-inf) [5]: 92.2 µM·h
bioavailability [6]: 100%
EC50 (SK-MEL-28): 0.454 µM
Kd [7]: > 10 µM
Kd [8]: > 10 µM
half-life [9]: 7.8 h
bioavailability [10]: 100%
Kd [11]: 0.003 µM
Vd [12]: 1.6 L/kg
EC50 (DU-145): 2.91 µM
Activity (Mus musculus [13]): Non-toxic
Cmax [14]: 5.2 µM
Activity (Mus musculus [15]): Non-toxic
Kd [16]: 4.7 µM
Kd [17]: > 10 µM
Kd [18]: > 10 µM
AUC(0-inf) [19]: 394 µM·h
CLH [20]: < 23 µL/min/mg
